Laboratory results: ChEMBL document CHEMBL5653631, “A Potent and Selective ULK1 Inhibitor Suppresses Autophagy and Sensitizes Cancer Cells to Nutrient Stress” (iScience, 2018)
Blank lines part the entries; values can stand above or below the compound they belong to.

Tests used:
[1] = molecular target: Protein kinase C beta type (Homo sapiens) (UniProt P05771); test: Inhibition of human recombinant PKCb at 500 nM related to control ULK1
[2] = molecular target: Serine/threonine-protein kinase MAK (Homo sapiens) (UniProt P20794); test: Inhibition of human recombinant MAK at 500 nM related to control ULK1
[3] = molecular target: Tyrosine-protein kinase Lyn (Homo sapiens) (UniProt P07948); test: Inhibition of human recombinant LYN at 500 nM related to control ULK1
[4] = molecular target: Serine/threonine-protein kinase 24 (Homo sapiens) (UniProt Q9Y6E0); test: Inhibition of human recombinant MST3 at 500 nM in presence of ATP by radiometric assay relative to control
Chain of Serine/threonine-protein kinase 24 (Homo sapiens) (Q9Y6E0 whole entry, looked up): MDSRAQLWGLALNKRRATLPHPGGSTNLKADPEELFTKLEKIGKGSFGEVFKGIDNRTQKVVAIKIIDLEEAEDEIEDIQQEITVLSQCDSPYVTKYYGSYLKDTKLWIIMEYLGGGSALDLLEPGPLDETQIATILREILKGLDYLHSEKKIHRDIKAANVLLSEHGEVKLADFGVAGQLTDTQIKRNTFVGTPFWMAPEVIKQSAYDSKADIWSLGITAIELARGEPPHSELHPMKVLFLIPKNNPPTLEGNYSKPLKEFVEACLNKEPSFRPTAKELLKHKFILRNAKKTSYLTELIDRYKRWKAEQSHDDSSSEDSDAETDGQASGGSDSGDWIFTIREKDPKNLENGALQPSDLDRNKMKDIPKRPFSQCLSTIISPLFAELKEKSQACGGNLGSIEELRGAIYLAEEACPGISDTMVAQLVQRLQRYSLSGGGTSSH

[5] = molecular target: Serine/threonine-protein kinase pim-3 (Homo sapiens) (UniProt Q86V86); test: Inhibition of human recombinant PIM3 at 500 nM in presence of ATP by radiometric assay relative to control
[6] = molecular target: Cyclin-dependent kinase 18 (Homo sapiens) (UniProt Q07002); test: Inhibition of human recombinant PCTAIRE3 at 500 nM related to control ULK1
Chain of Cyclin-dependent kinase 18 (Homo sapiens) (Q07002 whole entry): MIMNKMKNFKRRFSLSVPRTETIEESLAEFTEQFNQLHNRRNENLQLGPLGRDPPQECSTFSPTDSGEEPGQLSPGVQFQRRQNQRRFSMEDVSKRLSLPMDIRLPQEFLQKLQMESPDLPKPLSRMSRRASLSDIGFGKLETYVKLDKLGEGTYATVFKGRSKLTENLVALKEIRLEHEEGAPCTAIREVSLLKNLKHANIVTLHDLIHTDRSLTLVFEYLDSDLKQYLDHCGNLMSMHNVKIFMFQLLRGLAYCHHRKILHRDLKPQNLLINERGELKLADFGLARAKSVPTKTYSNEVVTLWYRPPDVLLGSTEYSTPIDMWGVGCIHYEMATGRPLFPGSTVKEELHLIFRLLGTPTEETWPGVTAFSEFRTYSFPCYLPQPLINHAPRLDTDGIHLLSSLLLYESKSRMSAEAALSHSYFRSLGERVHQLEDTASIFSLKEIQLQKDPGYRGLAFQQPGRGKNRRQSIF

[7] = molecular target: Receptor-interacting serine/threonine-protein kinase 2 (Homo sapiens) (UniProt O43353); test: Inhibition of human recombinant RIPK2 at 500 nM related to control ULK1
Chain of Receptor-interacting serine/threonine-protein kinase 2 (Homo sapiens) (O43353 whole entry): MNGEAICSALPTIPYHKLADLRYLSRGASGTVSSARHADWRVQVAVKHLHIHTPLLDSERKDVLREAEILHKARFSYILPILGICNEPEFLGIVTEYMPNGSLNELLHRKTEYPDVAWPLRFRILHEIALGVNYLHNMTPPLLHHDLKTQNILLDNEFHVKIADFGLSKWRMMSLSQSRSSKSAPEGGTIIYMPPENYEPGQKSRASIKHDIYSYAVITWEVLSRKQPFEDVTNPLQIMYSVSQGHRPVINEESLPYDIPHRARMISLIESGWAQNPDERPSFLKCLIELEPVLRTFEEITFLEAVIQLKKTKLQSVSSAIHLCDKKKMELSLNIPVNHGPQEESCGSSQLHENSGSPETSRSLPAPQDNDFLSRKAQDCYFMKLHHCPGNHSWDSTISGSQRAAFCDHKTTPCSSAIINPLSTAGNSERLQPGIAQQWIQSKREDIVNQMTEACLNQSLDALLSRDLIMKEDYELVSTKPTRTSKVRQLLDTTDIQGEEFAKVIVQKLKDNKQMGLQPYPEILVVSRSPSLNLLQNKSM

[8] = molecular target: Eukaryotic translation initiation factor 2-alpha kinase 1 (Homo sapiens) (UniProt Q9BQI3); test: Inhibition of human recombinant HRI at 500 nM in presence of ATP by radiometric assay relative to control
Chain of Eukaryotic translation initiation factor 2-alpha kinase 1 (Homo sapiens) (Q9BQI3 whole entry): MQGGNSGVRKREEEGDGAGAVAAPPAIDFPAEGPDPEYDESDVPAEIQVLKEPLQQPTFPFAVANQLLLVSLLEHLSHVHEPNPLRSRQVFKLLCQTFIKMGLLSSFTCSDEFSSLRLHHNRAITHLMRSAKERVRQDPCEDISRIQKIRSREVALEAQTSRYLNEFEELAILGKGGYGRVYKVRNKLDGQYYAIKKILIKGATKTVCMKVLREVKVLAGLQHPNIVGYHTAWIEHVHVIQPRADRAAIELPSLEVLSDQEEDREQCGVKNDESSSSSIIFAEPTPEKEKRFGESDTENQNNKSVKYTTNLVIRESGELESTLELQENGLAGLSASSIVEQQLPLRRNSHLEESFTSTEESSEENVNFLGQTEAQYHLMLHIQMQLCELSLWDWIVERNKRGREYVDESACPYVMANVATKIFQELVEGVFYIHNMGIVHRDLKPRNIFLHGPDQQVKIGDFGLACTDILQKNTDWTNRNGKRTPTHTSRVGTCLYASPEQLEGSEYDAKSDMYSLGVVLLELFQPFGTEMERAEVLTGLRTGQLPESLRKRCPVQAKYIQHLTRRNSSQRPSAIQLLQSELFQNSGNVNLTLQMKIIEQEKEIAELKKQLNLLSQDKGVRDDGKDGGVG

[9] = molecular target: [Pyruvate dehydrogenase (acetyl-transferring)] kinase isozyme 4, mitochondrial (Homo sapiens) (UniProt Q16654); test: Inhibition of human recombinant PDHK4 at 500 nM in presence of ATP by radiometric assay relative to control
Chain of [Pyruvate dehydrogenase (acetyl-transferring)] kinase isozyme 4, mitochondrial (Homo sapiens) (Q16654 whole entry, looked up): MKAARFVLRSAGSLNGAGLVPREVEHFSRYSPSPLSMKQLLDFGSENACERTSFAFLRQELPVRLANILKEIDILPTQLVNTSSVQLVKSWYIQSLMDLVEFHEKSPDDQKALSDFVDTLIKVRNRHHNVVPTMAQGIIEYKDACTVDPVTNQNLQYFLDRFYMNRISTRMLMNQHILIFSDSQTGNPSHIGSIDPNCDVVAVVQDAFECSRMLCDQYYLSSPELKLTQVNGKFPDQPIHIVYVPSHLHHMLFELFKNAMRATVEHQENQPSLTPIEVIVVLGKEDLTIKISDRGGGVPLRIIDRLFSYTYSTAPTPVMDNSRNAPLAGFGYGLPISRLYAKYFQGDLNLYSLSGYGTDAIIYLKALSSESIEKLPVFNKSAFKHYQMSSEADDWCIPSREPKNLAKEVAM

[10] = molecular target: Proto-oncogene tyrosine-protein kinase receptor Ret (Homo sapiens) (UniProt P07949); test: Inhibition of human recombinant RET at 15 nM related to control ULK1
[11] = molecular target: Casein kinase II subunit alpha' (Homo sapiens) (UniProt P19784); test: Inhibition of human recombinant CK2a2 at 15 nM in presence of ATP by radiometric assay relative to control
Chain of Casein kinase II subunit alpha' (Homo sapiens) (P19784 whole entry, looked up): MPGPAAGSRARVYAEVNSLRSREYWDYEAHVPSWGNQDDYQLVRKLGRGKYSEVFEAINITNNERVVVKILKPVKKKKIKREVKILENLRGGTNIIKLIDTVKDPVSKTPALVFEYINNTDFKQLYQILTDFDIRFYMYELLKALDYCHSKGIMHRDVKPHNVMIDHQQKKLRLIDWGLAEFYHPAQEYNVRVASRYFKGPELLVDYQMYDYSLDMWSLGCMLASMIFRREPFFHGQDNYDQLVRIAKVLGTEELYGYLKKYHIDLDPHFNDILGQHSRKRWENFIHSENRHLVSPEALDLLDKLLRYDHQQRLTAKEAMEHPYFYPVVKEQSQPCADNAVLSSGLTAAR

[12] = molecular target: RAC-beta serine/threonine-protein kinase (Homo sapiens) (UniProt P31751); test: Inhibition of human recombinant AKT2 at 15 nM related to control ULK1
[13] = molecular target: Serine/threonine-protein kinase WNK2 (Homo sapiens) (UniProt Q9Y3S1); test: Inhibition of human recombinant Wnk2 at 15 nM in presence of ATP by radiometric assay relative to control
[14] = molecular target: Serine/threonine-protein kinase mTOR (Homo sapiens) (UniProt P42345); test: Inhibition of human recombinant FRAP at 15 nM related to control ULK1
[15] = molecular target: Serine/threonine-protein kinase 10 (Homo sapiens) (UniProt O94804); test: Inhibition of human recombinant LOK at 15 nM in presence of ATP by radiometric assay relative to control
[16] = molecular target: Dual specificity protein kinase CLK1 (Homo sapiens) (UniProt P49759); test: Inhibition of human recombinant CLK1 at 15 nM related to control ULK1
Chain of Dual specificity protein kinase CLK1 (Homo sapiens) (P49759 whole entry, looked up): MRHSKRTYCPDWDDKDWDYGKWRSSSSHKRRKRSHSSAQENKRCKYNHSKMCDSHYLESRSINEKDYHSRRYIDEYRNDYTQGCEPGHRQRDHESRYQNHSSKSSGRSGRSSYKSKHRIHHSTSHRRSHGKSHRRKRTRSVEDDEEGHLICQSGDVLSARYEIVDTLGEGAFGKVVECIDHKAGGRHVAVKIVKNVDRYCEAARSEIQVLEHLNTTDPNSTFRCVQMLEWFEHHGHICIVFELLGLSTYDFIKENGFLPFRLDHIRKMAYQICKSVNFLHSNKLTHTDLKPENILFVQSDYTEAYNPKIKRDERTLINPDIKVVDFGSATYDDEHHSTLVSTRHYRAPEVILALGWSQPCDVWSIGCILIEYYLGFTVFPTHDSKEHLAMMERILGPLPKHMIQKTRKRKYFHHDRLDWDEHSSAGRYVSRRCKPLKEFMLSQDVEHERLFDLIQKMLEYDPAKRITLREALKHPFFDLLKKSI

[17] = molecular target: Serine/threonine-protein kinase 4 (MST1/STK4) (Homo sapiens) (UniProt Q13043); test: Inhibition of human recombinant MST1 at 15 nM in presence of ATP by radiometric assay relative to control
[18] = molecular target: T1, Serine/threonine-protein kinase BRSK1 (Homo sapiens) (UniProt Q8TDC3); test: Inhibition of human recombinant BRSK1 at 40 nM in presence of ATP by radiometric assay relative to control
T1 sequence (whole entry): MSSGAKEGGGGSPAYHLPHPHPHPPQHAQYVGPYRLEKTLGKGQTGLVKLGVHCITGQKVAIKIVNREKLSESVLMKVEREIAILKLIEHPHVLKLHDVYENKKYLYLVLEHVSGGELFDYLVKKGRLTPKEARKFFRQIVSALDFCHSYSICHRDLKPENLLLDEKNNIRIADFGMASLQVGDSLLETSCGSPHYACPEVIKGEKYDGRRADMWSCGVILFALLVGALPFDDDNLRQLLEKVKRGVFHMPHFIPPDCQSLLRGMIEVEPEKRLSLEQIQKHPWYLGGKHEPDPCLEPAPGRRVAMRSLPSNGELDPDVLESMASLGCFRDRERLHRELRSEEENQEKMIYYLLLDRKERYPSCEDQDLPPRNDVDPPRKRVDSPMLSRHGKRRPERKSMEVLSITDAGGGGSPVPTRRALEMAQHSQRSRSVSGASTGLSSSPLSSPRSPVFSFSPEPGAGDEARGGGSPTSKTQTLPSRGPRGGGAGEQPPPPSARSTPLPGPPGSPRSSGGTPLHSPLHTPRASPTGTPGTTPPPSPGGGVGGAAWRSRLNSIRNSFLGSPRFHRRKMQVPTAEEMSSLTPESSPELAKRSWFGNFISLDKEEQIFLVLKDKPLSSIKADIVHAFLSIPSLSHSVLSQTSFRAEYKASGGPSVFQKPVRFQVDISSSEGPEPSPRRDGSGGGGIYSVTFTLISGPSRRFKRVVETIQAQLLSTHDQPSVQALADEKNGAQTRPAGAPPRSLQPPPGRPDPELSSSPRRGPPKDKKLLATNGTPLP
Outline: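 Recombinant human kinase panel (327 kinases) run as radiometric activity assays, each kinase in duplicate at one compound concentration. Activity remaining expressed relative to vehicle control; percent inhibition taken as 100% minus % activity remaining.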

[19] = molecular target: Serine/threonine-protein kinase 32C (Homo sapiens) (UniProt Q86UX6); test: Inhibition of human recombinant YANK3 at 40 nM in presence of ATP by radiometric assay relative to control
[20] = molecular target: Phosphorylase b kinase gamma catalytic chain, skeletal muscle/heart isoform (Homo sapiens) (UniProt Q16816); test: Inhibition of human recombinant PHKg1 at 40 nM related to control ULK1
Chain of Phosphorylase b kinase gamma catalytic chain, skeletal muscle/heart isoform (Homo sapiens) (Q16816 whole entry, looked up, canonical isoform): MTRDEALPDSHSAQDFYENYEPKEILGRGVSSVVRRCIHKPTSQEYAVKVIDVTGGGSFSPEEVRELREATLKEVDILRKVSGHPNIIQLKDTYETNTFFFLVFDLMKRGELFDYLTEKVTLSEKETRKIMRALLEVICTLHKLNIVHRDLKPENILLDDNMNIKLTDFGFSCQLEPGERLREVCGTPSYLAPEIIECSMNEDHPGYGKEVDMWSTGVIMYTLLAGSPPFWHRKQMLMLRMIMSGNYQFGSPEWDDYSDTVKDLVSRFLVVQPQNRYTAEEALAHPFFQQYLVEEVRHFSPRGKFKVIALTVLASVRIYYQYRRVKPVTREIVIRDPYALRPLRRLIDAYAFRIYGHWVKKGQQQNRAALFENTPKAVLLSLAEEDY

[21] = molecular target: Fibroblast growth factor receptor 2 (Homo sapiens) (UniProt P21802); test: Inhibition of human recombinant FGFR2 at 40 nM related to control ULK1
Chain of Fibroblast growth factor receptor 2 (Homo sapiens) (P21802 22-821 limits assumed): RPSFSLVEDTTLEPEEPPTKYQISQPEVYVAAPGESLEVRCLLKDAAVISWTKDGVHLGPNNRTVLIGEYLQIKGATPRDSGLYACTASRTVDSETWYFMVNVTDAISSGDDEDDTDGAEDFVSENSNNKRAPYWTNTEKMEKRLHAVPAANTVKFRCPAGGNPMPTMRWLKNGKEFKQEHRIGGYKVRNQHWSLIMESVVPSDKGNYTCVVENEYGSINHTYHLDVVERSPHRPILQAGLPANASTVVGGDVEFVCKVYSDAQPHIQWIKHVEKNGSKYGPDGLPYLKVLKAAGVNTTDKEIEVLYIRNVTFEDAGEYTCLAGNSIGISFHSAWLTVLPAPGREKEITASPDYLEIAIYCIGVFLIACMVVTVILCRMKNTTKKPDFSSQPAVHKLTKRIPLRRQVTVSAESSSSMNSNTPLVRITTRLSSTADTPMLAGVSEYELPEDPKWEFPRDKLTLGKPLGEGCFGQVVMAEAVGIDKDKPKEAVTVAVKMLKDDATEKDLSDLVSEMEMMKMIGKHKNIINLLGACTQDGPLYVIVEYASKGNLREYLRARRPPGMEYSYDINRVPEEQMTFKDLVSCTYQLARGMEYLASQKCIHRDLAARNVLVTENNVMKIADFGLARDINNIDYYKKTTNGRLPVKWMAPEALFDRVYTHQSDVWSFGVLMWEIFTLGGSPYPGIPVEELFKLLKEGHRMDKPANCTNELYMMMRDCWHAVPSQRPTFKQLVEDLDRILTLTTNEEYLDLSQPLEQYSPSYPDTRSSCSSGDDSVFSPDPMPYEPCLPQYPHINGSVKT

- fold change (FC) [1]: 0.09
- fold change (FC) [2]: 0.49
- fold change (FC) [3]: 0.41
- inhibition [4]: 58%
- inhibition [5]: 0%
- fold change (FC) [6]: 0.27
- fold change (FC) [7]: 0
- inhibition [8]: 0%
- inhibition [9]: 5%
Compound: CNC(=O)c1ccccc1Oc1nc(Nc2cc(OC)c(OC)c(OC)c2)ncc1Br

- fold change (FC) [10]: 0.16
- inhibition [11]: 5%
- fold change (FC) [12]: 0
- inhibition [13]: 2%
- fold change (FC) [14]: 0
- inhibition [15]: 0%
- fold change (FC) [16]: 0.95
- inhibition [17]: 3%
Compound: CC(C)[C@H](NC(=O)c1cc(-c2cnn3cc(-c4ccc(OCCN5CCCCC5)cc4)cnc23)cs1)C(F)(F)F

- inhibition [18]: 2%
- inhibition [19]: 5%
- fold change (FC) [20]: 0.16
- fold change (FC) [21]: 0
Compound: O=C(N[C@@H](C1CC1)C(F)(F)F)c1cc(-c2cnn3cc(-c4ccc(F)cc4)cnc23)cs1
